Experimental data as given in ChEMBL document CHEMBL1799960, “Diadenosine 5',5''-(boranated)polyphosphonate analogues as selective nucleotide pyrophosphatase/phosphodiesterase inhibitors” (J Med Chem, 2010).

Columns and labels:
Assay type in all cases: cell-based
Autotaxin (Homo sapiens) = Autotaxin (Homo sapiens) (UniProt Q13822); experiment: Inhibition of human NPP2 expressed in COS7 cells assessed as production of p-nitrophenol using pnp-TMP as the substrate at 100 uM after 15 mins […]; details: COS-7
Method in brief: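 Human NPP1, NPP2 (membrane lysate or conditioned medium for the secreted form) or NPP3 from transfected COS-7 cells, preincubated 3 min at 37 °C in 50 mM Tris pH 8.5 buffer with CaCl2, NaCl and KCl. Substrate and inhibitor both at 100 μM final. pnp-TMP: p-nitrophenol read at 405 nm at 15 min. ATP or Ap5A: stopped at 30 min with perchloric acid, then HPLC. Results as % residual activity versus control; three to six experiments in triplicate.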

[1] = target: T1, Ectonucleotide pyrophosphatase/phosphodiesterase family member 1 (Homo sapiens) (UniProt P22413); experiment: Inhibition of human NPP1 in human Saos2 cells assessed as production of p-nitrophenol using pnp-TMP as the substrate […]; details: SAOS-2
T1 sequence (whole entry): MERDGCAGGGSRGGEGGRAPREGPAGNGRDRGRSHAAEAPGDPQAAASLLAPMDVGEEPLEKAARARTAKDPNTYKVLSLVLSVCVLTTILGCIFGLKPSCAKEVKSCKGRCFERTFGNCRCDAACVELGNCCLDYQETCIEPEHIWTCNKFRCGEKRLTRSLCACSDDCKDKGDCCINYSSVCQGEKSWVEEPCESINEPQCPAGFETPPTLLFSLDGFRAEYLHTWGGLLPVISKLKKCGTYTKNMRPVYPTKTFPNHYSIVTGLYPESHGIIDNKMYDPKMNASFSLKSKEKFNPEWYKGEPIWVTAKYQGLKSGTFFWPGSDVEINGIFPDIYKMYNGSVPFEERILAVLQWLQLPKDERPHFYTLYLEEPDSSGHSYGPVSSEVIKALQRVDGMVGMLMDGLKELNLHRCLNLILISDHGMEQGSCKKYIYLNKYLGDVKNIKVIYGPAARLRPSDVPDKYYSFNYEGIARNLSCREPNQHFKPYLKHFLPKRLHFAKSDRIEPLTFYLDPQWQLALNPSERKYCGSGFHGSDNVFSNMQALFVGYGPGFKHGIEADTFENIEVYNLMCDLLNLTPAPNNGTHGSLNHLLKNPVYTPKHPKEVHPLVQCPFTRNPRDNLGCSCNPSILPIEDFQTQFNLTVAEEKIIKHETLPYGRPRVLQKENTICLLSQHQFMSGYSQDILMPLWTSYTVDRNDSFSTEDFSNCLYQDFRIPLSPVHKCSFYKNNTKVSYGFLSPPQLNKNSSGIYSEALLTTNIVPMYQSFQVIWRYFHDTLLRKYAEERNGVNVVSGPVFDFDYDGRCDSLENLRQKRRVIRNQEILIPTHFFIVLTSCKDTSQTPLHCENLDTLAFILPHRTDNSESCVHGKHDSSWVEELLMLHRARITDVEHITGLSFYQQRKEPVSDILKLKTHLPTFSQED

[2] = target: T2, Ectonucleoside triphosphate diphosphohydrolase 3 (Homo sapiens) (UniProt O75355); experiment: Inhibition of human NTPDase3 expressed in COS7 cells assessed as amount of inorganic phosphate released using ATP as the substrate at 100 uM after 15 mins by malachite green reagent method; details: COS-7
T2 sequence (whole entry): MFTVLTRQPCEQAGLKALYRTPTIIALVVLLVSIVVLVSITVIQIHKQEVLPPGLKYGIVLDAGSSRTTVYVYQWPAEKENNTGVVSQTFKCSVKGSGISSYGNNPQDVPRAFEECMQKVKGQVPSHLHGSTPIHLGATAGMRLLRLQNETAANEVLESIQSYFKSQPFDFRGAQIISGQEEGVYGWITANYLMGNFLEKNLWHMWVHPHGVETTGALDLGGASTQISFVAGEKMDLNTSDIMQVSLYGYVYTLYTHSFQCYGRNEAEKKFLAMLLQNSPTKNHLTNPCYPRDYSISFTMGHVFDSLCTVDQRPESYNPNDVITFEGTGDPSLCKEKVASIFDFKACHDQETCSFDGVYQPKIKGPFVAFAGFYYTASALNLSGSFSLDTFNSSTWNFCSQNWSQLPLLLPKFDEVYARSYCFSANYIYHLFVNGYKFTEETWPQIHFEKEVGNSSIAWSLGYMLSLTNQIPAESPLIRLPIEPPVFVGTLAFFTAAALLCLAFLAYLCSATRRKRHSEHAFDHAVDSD
Method in brief: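 Protein extracts of transfected COS-7 cells (ecto-5'-nucleotidase: 100 μM AMP substrate; NTPDases: 100 μM ATP) were preincubated 3 min at 37 °C in Tris-Ringer pH 7.3 with inhibitor at 100 μM final. After 15 min, malachite green stop; Pi read at 630 nm. Activity given as % of substrate-only control. Mean ± SD of three experiments in triplicate.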

[3] = target: T3, Ectonucleoside triphosphate diphosphohydrolase 1 (Homo sapiens) (UniProt P49961); experiment: Activity of human NTPDase1 expressed in COS7 cells assessed as amount of inorganic phosphate released using ATP as the substrate at 100 uM after 15 mins by malachite green reagent method; details: COS-7
T3 sequence (whole entry): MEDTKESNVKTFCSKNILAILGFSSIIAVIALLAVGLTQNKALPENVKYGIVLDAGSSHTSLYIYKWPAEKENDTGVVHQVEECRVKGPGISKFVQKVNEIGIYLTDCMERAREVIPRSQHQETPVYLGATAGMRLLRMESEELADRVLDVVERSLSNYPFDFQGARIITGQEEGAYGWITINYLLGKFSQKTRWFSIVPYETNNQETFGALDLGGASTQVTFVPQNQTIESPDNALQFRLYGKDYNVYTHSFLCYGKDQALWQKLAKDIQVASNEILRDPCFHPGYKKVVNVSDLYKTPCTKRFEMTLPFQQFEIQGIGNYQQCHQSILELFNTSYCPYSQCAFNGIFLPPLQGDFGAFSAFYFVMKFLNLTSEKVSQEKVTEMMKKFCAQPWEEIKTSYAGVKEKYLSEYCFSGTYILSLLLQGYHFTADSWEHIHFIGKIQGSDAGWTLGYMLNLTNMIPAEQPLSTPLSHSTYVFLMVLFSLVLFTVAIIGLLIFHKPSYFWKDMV
Method in brief: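 Crude membrane-enriched protein extract of transiently transfected COS-7 cells, preincubated 3 min at 37 °C in Tris-Ringer buffer pH 7.3. Reaction started with 100 μM ATP, or with the analogue alone at 100 μM to test it as substrate. Stopped after 15 min with malachite green reagent; released Pi read at 630 nm. Mean ± SD, n = 3.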

SMILES	inhibition (Autotaxin (Homo sapiens)) [%]	inhibition [1] [%]	inhibition [2] [%]	Activity [3] [%]
BP(=O)(OP(=O)(O)CP(=O)(O)OC[C@H]1O[C@@H](n2cnc3c(N)ncnc32)C[C@@H]1O)OP(=O)(O)CP(=O)(O)OC[C@H]1O[C@@H](n2cnc3c(N)ncnc32)C[C@@H]1O	95	90	10	–
Nc1ncnc2c1ncn2[C@@H]1O[C@H](COP(=O)(O)CP(=O)(O)OP(=O)(O)CP(=O)(O)OC[C@H]2O[C@@H](n3cnc4c(N)ncnc43)[C@H](O)[C@@H]2O)[C@@H](O)[C@H]1O	95	80	10	1.5
BP(=O)(OP(=O)(O)CP(=O)(O)OC[C@H]1O[C@@H](n2cnc3c(N)ncnc32)[C@H](O)[C@@H]1O)OP(=O)(O)CP(=O)(O)OC[C@H]1O[C@@H](n2cnc3c(N)ncnc32)[C@H](O)[C@@H]1O	95	90	10	0.5
Nc1ncnc2c1ncn2[C@H]1C[C@H](O)[C@@H](COP(=O)(O)CP(=O)(O)OP(=O)(O)CP(=O)(O)OC[C@H]2O[C@@H](n3cnc4c(N)ncnc43)C[C@@H]2O)O1	95	80	10	1.1
